ChEMBL document CHEMBL3044991, “Synthesis and biological activity of 4-(4,6-disubstituted-pyrimidin-2-yloxy)phenoxy acetates” (2010)

Experiments:
Assay type in all cases: functional
Settings in all cases: read-out: GI
Digitaria sanguinalis [1] = experiment: Herbicidal activity against Digitaria sanguinalis (hairy crabgrass) assessed as root growth inhibition at 10 mg/L applied to germinated seeds measured after 65 hr at 28 degC
How it was run: (§1)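 Compounds dissolved in DMF with Tween 20 and diluted in distilled water to an emulsion. Germinated seeds, usually 15 per plate, were placed on two filter papers wetted with test solution in a Petri dish. Plates were kept in the dark for 65 h at 28 (±1) ºC. Root lengths of 10 seeds per plate were measured and averaged. Blank was emulsion without compound; quizalofop-P-ethyl served as control.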

Digitaria sanguinalis [2] = experiment: Herbicidal activity against Digitaria sanguinalis (hairy crabgrass) assessed as root growth inhibition at 50 mg/L applied to germinated seeds measured after 65 hr at 28 degC; how it was run: as §1
Digitaria sanguinalis [3] = experiment: Herbicidal activity against Digitaria sanguinalis (hairy crabgrass) assessed as root growth inhibition at 100 mg/L applied to germinated seeds measured after 65 hr at 28 degC; how it was run: as §1
Brassica napus [4] = experiment: Herbicidal activity against Brassica napus (oilseed rape) assessed as root growth inhibition at 10 mg/L applied to germinated seeds measured after 65 hr at 28 degC; how it was run: as §1
Brassica napus [5] = experiment: Herbicidal activity against Brassica napus (oilseed rape) assessed as root growth inhibition at 50 mg/L applied to germinated seeds measured after 65 hr at 28 degC; how it was run: as §1
Brassica napus [6] = experiment: Herbicidal activity against Brassica napus (oilseed rape) assessed as root growth inhibition at 100 mg/L applied to germinated seeds measured after 65 hr at 28 degC; how it was run: as §1

Work on `CCCCOC(=O)COc1ccc(Oc2nc(C)cc(C)n2)cc1` yielded an inhibition of growth at 10 µg/mL (Digitaria sanguinalis [1]) of 42.6%, an inhibition of growth at 50 µg/mL (Digitaria sanguinalis [2]) of 97.6% and an inhibition of growth at 100 µg/mL (Digitaria sanguinalis [3]) of 100%. For the same compound, the inhibition of growth at 10 µg/mL (Brassica napus [4]) was 21.5%, the inhibition of growth at 50 µg/mL (Brassica napus [5]) was 34.2% and the inhibition of growth at 100 µg/mL (Brassica napus [6]) was 50.2%.

Compound `COC(=O)COc1ccc(Oc2nc(C)cc(C)n2)cc1` has an inhibition of growth at 10 µg/mL (Digitaria sanguinalis [1]) of 44.7%, an inhibition of growth at 50 µg/mL (Digitaria sanguinalis [2]) of 97.3% and an inhibition of growth at 100 µg/mL (Digitaria sanguinalis [3]) of 100%. The inhibition of growth at 10 µg/mL (Brassica napus [4]) was 11.9%, the inhibition of growth at 50 µg/mL (Brassica napus [5]) was 26.7% and the inhibition of growth at 100 µg/mL (Brassica napus [6]) was 44.7%.

Compound `CCCOC(=O)COc1ccc(Oc2nc(C)cc(C)n2)cc1` has an inhibition of growth at 10 µg/mL (Digitaria sanguinalis [1]) of 36.9%, an inhibition of growth at 50 µg/mL (Digitaria sanguinalis [2]) of 97.5% and an inhibition of growth at 100 µg/mL (Digitaria sanguinalis [3]) of 100%. For the same compound, the inhibition of growth at 10 µg/mL (Brassica napus [4]) was 12.1%, the inhibition of growth at 50 µg/mL (Brassica napus [5]) was 33.9% and the inhibition of growth at 100 µg/mL (Brassica napus [6]) was 54.5%.

Work on `Cc1cc(C)nc(Oc2ccc(OCC(=O)OC(C)C)cc2)n1` yielded an inhibition of growth at 10 µg/mL (Digitaria sanguinalis [1]) of 35%, an inhibition of growth at 50 µg/mL (Digitaria sanguinalis [2]) of 95.1% and an inhibition of growth at 100 µg/mL (Digitaria sanguinalis [3]) of 100%. For the same compound, the inhibition of growth at 10 µg/mL (Brassica napus [4]) was 9.2%, the inhibition of growth at 50 µg/mL (Brassica napus [5]) was 14.3% and the inhibition of growth at 100 µg/mL (Brassica napus [6]) was 26.4%.

With `CCOC(=O)COc1ccc(Oc2nc(C)cc(C)n2)cc1` the inhibition of growth at 10 µg/mL (Digitaria sanguinalis [1]) was 38.5%, the inhibition of growth at 50 µg/mL (Digitaria sanguinalis [2]) was 98.4% and the inhibition of growth at 100 µg/mL (Digitaria sanguinalis [3]) was 100%. It also gave an inhibition of growth at 10 µg/mL (Brassica napus [4]) of 14.2%, an inhibition of growth at 50 µg/mL (Brassica napus [5]) of 32.7% and an inhibition of growth at 100 µg/mL (Brassica napus [6]) of 58.4%.

Work on `CCOC(=O)COc1ccc(Oc2nc(OC)cc(OC)n2)cc1` yielded an inhibition of growth at 10 µg/mL (Digitaria sanguinalis [1]) of 39.9%, an inhibition of growth at 50 µg/mL (Digitaria sanguinalis [2]) of 96.2% and an inhibition of growth at 100 µg/mL (Digitaria sanguinalis [3]) of 100%. For the same compound, the inhibition of growth at 10 µg/mL (Brassica napus [4]) was 13.4%, the inhibition of growth at 50 µg/mL (Brassica napus [5]) was 31% and the inhibition of growth at 100 µg/mL (Brassica napus [6]) was 41.1%.

`COc1cc(OC)nc(Oc2ccc(OCC(=O)OC(C)C)cc2)n1` gave an inhibition of growth at 10 µg/mL (Digitaria sanguinalis [1]) of 32.7%, an inhibition of growth at 50 µg/mL (Digitaria sanguinalis [2]) of 96.5% and an inhibition of growth at 100 µg/mL (Digitaria sanguinalis [3]) of 100%. The inhibition of growth at 10 µg/mL (Brassica napus [4]) was 14.6%, the inhibition of growth at 50 µg/mL (Brassica napus [5]) was 21% and the inhibition of growth at 100 µg/mL (Brassica napus [6]) was 25.1%.

With `CCOC(=O)[C@@H](C)Oc1ccc(Oc2cnc3cc(Cl)ccc3n2)cc1` [QUIZALOFOP-P-ETHYL] the inhibition of growth at 10 µg/mL (Digitaria sanguinalis [1]) was 63.5%, the inhibition of growth at 50 µg/mL (Digitaria sanguinalis [2]) was 95.3% and the inhibition of growth at 100 µg/mL (Digitaria sanguinalis [3]) was 100%. The inhibition of growth at 10 µg/mL (Brassica napus [4]) was 33.8%, the inhibition of growth at 50 µg/mL (Brassica napus [5]) was 39.2% and the inhibition of growth at 100 µg/mL (Brassica napus [6]) was 51.2%.

`CCCOC(=O)COc1ccc(Oc2nc(OC)cc(OC)n2)cc1` was tested, and the inhibition of growth at 10 µg/mL (Digitaria sanguinalis [1]) was 32.5%, the inhibition of growth at 50 µg/mL (Digitaria sanguinalis [2]) was 95.2% and the inhibition of growth at 100 µg/mL (Digitaria sanguinalis [3]) was 100%. The inhibition of growth at 10 µg/mL (Brassica napus [4]) was 10.1%, the inhibition of growth at 50 µg/mL (Brassica napus [5]) was 13.1% and the inhibition of growth at 100 µg/mL (Brassica napus [6]) was 15.9%.

Compound `COC(=O)COc1ccc(Oc2nc(OC)cc(OC)n2)cc1` has an inhibition of growth at 10 µg/mL (Digitaria sanguinalis [1]) of 42.8%, an inhibition of growth at 50 µg/mL (Digitaria sanguinalis [2]) of 98.5% and an inhibition of growth at 100 µg/mL (Digitaria sanguinalis [3]) of 100%. The inhibition of growth at 10 µg/mL (Brassica napus [4]) was 22.9%, the inhibition of growth at 50 µg/mL (Brassica napus [5]) was 34.4% and the inhibition of growth at 100 µg/mL (Brassica napus [6]) was 39.8%.

With `CCCCOC(=O)COc1ccc(Oc2nc(OC)cc(OC)n2)cc1` the inhibition of growth at 10 µg/mL (Digitaria sanguinalis [1]) was 41.8%, the inhibition of growth at 50 µg/mL (Digitaria sanguinalis [2]) was 96.9% and the inhibition of growth at 100 µg/mL (Digitaria sanguinalis [3]) was 100%. For the same compound, the inhibition of growth at 10 µg/mL (Brassica napus [4]) was 9.5%, the inhibition of growth at 50 µg/mL (Brassica napus [5]) was 13.4% and the inhibition of growth at 100 µg/mL (Brassica napus [6]) was 28.3%.
